STAT1 act-1: increases IFN-gamma driven STAT1 reporter signal; activation (% of control), % at 5.5 µM; 2.6% of 200,000 active; AID 932; NIH 3T3 STAT1-luciferase reporter, luminescence; 100% = IFN-gamma alone, no compound;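 active = activation above the screen-wide mean activation plus 3 SD, cut at about 130% in these data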;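 also: raw ratio to IFN-gamma control signal so 100% means no change and 0% no light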
FLuc inhib CS: inhibits firefly luciferase, flagging false hits in luciferase inhibition screens | ATPLite firefly luciferase biochemical luminescence, 10 min | 1.5% of 200,000 active | inhibition, % at 10 µM | P08659;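 active = inhibition above about 50% when tested at 10 µM, limit read from the data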
Target sequence (P08659 whole entry, looked up): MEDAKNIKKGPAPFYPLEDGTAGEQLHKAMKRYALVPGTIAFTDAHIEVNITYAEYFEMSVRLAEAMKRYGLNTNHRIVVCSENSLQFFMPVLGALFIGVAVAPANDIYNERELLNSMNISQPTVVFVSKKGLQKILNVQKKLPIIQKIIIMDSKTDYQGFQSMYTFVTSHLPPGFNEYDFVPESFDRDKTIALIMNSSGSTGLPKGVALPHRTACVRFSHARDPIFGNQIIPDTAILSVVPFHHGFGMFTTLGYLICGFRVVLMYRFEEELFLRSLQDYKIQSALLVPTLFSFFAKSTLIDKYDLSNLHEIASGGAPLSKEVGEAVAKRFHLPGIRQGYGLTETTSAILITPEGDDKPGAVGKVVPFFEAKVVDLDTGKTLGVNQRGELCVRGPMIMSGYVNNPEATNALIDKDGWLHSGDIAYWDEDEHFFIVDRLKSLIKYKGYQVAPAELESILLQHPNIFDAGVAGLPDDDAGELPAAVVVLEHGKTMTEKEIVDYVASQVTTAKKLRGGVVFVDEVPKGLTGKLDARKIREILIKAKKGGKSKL
STAT1 inh-1: inhibitors of IFN-gamma induced STAT1 signaling. NIH 3T3 STAT1-luciferase reporter, luminescence. inhibition, % at 5.5 µM. 0.35% of 200,000 active;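 active = inhibition above a set limit, the mean inhibition across all tested compounds plus 3 SD, cut at about 34% in these data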;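 also: 0% = IFN-gamma with DMSO and 100% = IFN-gamma with 300 µM nifuroxazide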
STAT3 blocker: STAT3 signaling inhibition; U3A cells, IL-6 STAT3-luciferase reporter, luminescence; host cell line lacks STAT1; inhibition, % at 5.5 µM; 0.89% of 190,000 active;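 active = inhibition above the mean inhibition across all screened compounds plus 3 SD, cut at about 44% in these data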;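 also: 0% = DMSO only wells and 100% = 100 µM nifuroxazide control wells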
FLuc act counter: firefly luciferase counter-screen for stimulation assays | P08659 | ATPlite luciferase biochemical, luminescence, 10 min; 0 = ATP-free wells, 1 = DMSO control | activation factor at 10 µM | 200,000 tested, under 10 active | AID 1027;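 active = luciferase activation factor, scaled between plate controls, of at least 2 with compound at 10 µM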
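Material: Luciferase/luciferin reagent mix | Doses: Test compounds dosed from 2 mM stocks in 100% DMSO | Timing: 10 min incubation after luciferase reagent addition, room temperature | Measured by: Luminescence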
STAT3 act-1: increases IL-6 driven STAT3 reporter signal | activation (% of control), % at 5.6 µM | 0.91% of 190,000 active | U3A cells, IL-6 STAT3-luciferase reporter, luminescence; 100% = signal with IL-6 EC80 alone | AID 871;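 active = activation above the screen-wide mean of compound activation plus 3 SD, cut at about 130% in these data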;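 also: 0% = background luminescence of wells with medium and substrate only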
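Material: STAT1-lacking human U3A cells, STAT3 luciferase reporter | Benchmarks: IL-6-only wells as 100% reference | Probe or stimulus: IL-6 (33 ng/mL) | Timing: Compound 1 h, then IL-6 6 h at 37 °C | Detection: Luminescence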
STAT3 act-2: confirmation of STAT3 signaling activators; AID 1267; potentiation (% of control), % at 5.7 µM; U3A STAT3-luciferase reporter, IL-6 potentiation, luminescence; U3A cells lack STAT1; 100 means same as IL-6 alone; shares compounds with STAT3 act-1; 64% of 1,200 active;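 active = percent activation of the STAT3 luciferase reporter above a set limit taken from the earlier primary screen, cut at about 130% in these data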;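 also: 0% = background signal of medium plus substrate and 100% = median of IL-6 with DMSO wells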
NFkB act 2: NF-kappaB activation in STAT3 activator counter-screen; AID 1309; 11% of 1,200 active; shares compounds with STAT3 act-1; activation (% of control), % at 5.7 µM; human cells, NF-kappaB reporter activation; in the data active = activation above about 120%;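 also: reporter induced by TNF-alpha stimulation; 100% = median of stimulated DMSO wells and 0% = no signal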
STAT1 act-2: STAT1 activation in STAT3 activator counter-screen. shares compounds with STAT3 act-1. 13% of 1,200 active. NIH 3T3 STAT1-luciferase reporter, IFN-gamma, luminescence. activation (% of control), % at 5.7 µM;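 active = activation above the solvent-only control well mean plus 3 SD, set per screening run, cut at about 120% in these data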;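 also: 100% = IFN-gamma with DMSO median signal so 100% means no change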
STAT1 inh-2: confirmation of STAT1 signaling inhibitors; shares compounds with STAT1 inh-1; NIH 3T3 STAT1-luciferase reporter, IFN-gamma, luminescence; inhibition, % at 5.5 µM; 55% of 200 active;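 active = triplicate mean inhibition exceeding the hit cutoff computed for the primary STAT1 screen, cut at about 35% in these data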;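 also: 0% = DMSO with IFN-gamma and 100% = 300 µM nifuroxazide with IFN-gamma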
NFkB inh: inhibits NF-kappaB, counter-screen to STAT1 inhibitors; 30% of 200 active; inhibition, % at 5.7 µM; HEK293T NF-kB luciferase reporter, TNF-alpha induced, luminescence; shares compounds with STAT1 inh-1;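 active = inhibition above the mean of solvent-only control wells plus 3 SD of those wells, cut at about 15% in these data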;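 also: 0% = DMSO with TNF-alpha and 100% = MG-132 control with TNF-alpha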
STAT3 inh STAT1c: inhibits STAT3, counter-screen to STAT1 inhibitors; shares compounds with STAT1 inh-1; U3A cells, IL-6 STAT3 luciferase reporter, luminescence; cells lacking STAT1; inhibition, % at 5.7 µM; 20% of 200 active;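 active = inhibition above the mean of solvent-only control wells plus 3 SD, set per campaign, cut at about 25% in these data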;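 also: 0% = IL-6 plus DMSO and 100% = IL-6 plus nifuroxazide control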
Numbers without * were called inactive; · = not tested or not shown. Only some compounds are listed: those with a hit (about 4.9% of all), similar ones and a draw of the others.

SMILES	STAT1 act-1	FLuc inhib CS	STAT1 inh-1	STAT3 blocker	FLuc act counter	STAT3 act-1	STAT1 inh-2	NFkB inh	STAT3 inh STAT1c	others
O=C(NC(=S)NC(c1ccccc1)c1ccncc1)c1ccccc1 (stereo not given)	44	-6	62*	20	1.1	85	57*	20*	10
CCc1c(C)sc(NC(=O)c2cccs2)c1C#N	122	4	-25	9	1	96	·	·	·
Cc1ccc(O)c(-c2cc(-c3cccc(F)c3)n[nH]2)c1	93	-4	-6	-37	1	132	·	·	·
CCOC(=O)N1CCC(N2C(=O)c3ccccc3C2Nc2cccnc2)CC1 (stereo not given)	69	-2	34*	3	1	98	28	5	6
Cc1cc(C(=O)COc2ccccc2C(N)=O)c(C)n1C1CC1	127	18	-28	19	0.8	85	·	·	·
C=CCNC(=O)/C(=C/c1cccc([N+](=O)[O-])c1)NC(=O)c1ccccc1	117	-7	-19	-6	1.1	106	·	·	·
S=C(Nc1ccc(Oc2ccc(NC(=S)NC3CCCCC3)cc2)cc1)NC1CCCCC1	94	2	7	2	1	97	·	·	·
CCOc1ccc(-c2nc(CSCC(=O)NCc3ccco3)c(C)o2)cc1	17	14	90*	0	0.9	103	91*	49*	1
S=C(c1ccc(-c2ccccc2Cl)o1)N1CCOCC1	119	25	-20	-8	0.7	113	·	·	·
O=C(OCc1cnc(Cl)s1)c1cccc(Cl)c1	101	-5	-1	21	1.1	86	·	·	·
Cc1ccc(O)c(-c2cc(-c3ccccc3F)[nH]n2)c1	109	6	-10	-65	0.9	160*	·	·	·	STAT3 act-2=148*;NFkB act 2=117;STAT1 act-2=111
C/C(=C\C(=S)Nc1ccccc1)Nc1cccc2ccccc12	113	-5	-14	-58	1	155*	·	·	·	STAT3 act-2=142*;NFkB act 2=109;STAT1 act-2=119
O=C(O)C(Cc1ccccc1)N=Cc1c(O)c2ccccc2oc1=O (stereo not given)	63	-2	41*	10	1	95	19	-5	-24
Clc1ccccc1N1CCN(c2ncnc3nc[nH]c23)CC1	66	-6	37*	25	1.1	80	-6	2	-9
CCC(=O)Nc1ccc(-c2nc3ccccc3c(=O)o2)cc1	63	74*	39*	32	0.3	76	19	14	-3
CCN1CCCC1CN(Cc1cc2ccc(C)cc2[nH]c1=O)C(=S)Nc1ccc(F)cc1 (stereo not given)	108	-7	-9	-2	1.1	107	·	·	·
Cn1nnnc1Sc1ncnc2scc(-c3ccc(F)cc3)c12	66	-5	38*	0	1.1	102	50*	-18	-12
COc1ccccc1-c1cc(C(=O)N/N=C/c2cccs2)c2ccccc2n1	100	-4	0	-49	1	139*	·	·	·	STAT3 act-2=138*;NFkB act 2=105;STAT1 act-2=97
Cc1csc2nc(CSc3nc4ccccc4o3)cn12	120	9	-21	10	0.9	94	·	·	·
COC(=O)c1cccn(CC(=O)c2ccc(Cl)cc2Cl)c1=O	106	35	-6	5	0.6	99	·	·	·
CCn1c(SCc2ccccc2)nnc1-c1cccnc1	111	-2	-13	-1	1	104	·	·	·
O=C(CN1CCCc2ccccc21)Nc1ccc(F)cc1[N+](=O)[O-]	98	-7	1	6	1.1	104	·	·	·
O=C(O)CCN1CCc2ccccc2C1c1cccs1 (stereo not given)	103	-3	-2	-3	1	103	·	·	·
COc1ccc([N+](=O)[O-])cc1N(CC(=O)N1CCCC1)S(C)(=O)=O	88	1	11	26	1	85	·	·	·
O=C(O)c1ccc(CSc2nc3ccc(NC(=O)c4ccccc4C(=O)O)cc3s2)cc1	98	7	1	1	0.9	100	·	·	·
SMILES	STAT1 act-1	FLuc inhib CS	STAT1 inh-1	STAT3 blocker	FLuc act counter	STAT3 act-1	STAT1 inh-2	NFkB inh	STAT3 inh STAT1c	others
O=C(Cc1ccccc1)NNC1=NS(=O)(=O)c2ccccc21	102	0	-4	3	1	101	·	·	·
CS(=O)(=O)c1nc(-c2ccc(F)cc2)cc(C(F)(F)F)n1	58	-10	45*	20	1.1	89	39*	-12	-14
Cn1nnnc1Sc1ncnc2scc(-c3ccccc3)c12	60	-9	44*	-8	1.1	113	49*	-7	-12
CN(CC(=O)Nc1nc2ccccc2s1)S(=O)(=O)c1ccc(Cl)cc1	106	-3	-6	-60	1	156*	·	·	·	STAT3 act-2=130;NFkB act 2=100;STAT1 act-2=101
O=C(N/N=C/c1ccc[nH]1)c1ccc(O)cc1	89	18	10	2	0.8	101	·	·	·
COc1ccc(NC(=O)c2cccs2)cc1OC	107	1	-8	-5	1	107	·	·	·
C=CCNCCOCCOc1ccccc1-c1ccccc1	94	4	4	6	1	101	·	·	·
CCCn1nc(C(=O)OCC(=O)c2c(N)n(C)c(=O)n(C)c2=O)c2ccccc2c1=O	54	-6	49*	14	1.1	92	31	4	-2
CCOC(=O)c1[nH]c2ccccc2c1NC(=O)C(C)(C)C	100	-5	0	3	1	102	·	·	·
